For 2 molecules, Activity and EC50 results are on record in ChEMBL document CHEMBL1140686, “Indanylacetic acids as PPAR-delta activator insulin sensitizers” (Bioorg Med Chem Lett, 2007).

A word on the pEC50: it is the negative decadic logarithm of the EC50, by convention in mol/L.

Assay [1] concerns Mus musculus. Nature of the assay: Increase in serum HDL level in hApoA1 mouse model at 10 mg/kg, po. The assay is classed as functional.
For assay [2], the system named is Mus musculus. Nature of the assay: Decrease in serum triglyceride level in hApoA1 mouse model at 10 mg/kg, po. In kind it is functional. More on the design: scale not given: the % may be the effect or the level left.
In assay [3] the target is T1, Peroxisome proliferator-activated receptor alpha (Homo sapiens, UniProt Q07869).
T1 sequence (Q07869 whole entry): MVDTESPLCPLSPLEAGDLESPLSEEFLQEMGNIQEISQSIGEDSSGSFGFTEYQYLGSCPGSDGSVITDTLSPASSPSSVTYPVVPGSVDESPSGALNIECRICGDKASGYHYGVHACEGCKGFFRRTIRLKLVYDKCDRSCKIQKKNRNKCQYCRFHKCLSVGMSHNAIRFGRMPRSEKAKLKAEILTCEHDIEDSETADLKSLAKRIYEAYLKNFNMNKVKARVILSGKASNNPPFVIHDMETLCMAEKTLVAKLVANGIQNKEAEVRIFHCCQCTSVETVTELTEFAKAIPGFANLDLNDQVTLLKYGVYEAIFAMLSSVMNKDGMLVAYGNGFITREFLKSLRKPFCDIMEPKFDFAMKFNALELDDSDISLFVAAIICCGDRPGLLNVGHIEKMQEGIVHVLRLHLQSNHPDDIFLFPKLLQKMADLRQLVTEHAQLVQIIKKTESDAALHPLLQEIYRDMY
The experiment in a line: Agonist activity at PPARalpha by FRET assay. The assay is classed as functional. An outline of the steps: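 FRET coactivator-recruitment assay run with the PPAR-δ ligand binding domain (GST-tagged human PPAR-δ LBD) and separately with the PPAR-α ligand binding domain. Compounds were incubated with europium-labelled anti-GST antibody, biotinylated TRAP220 coactivator protein and streptavidin-labelled APC. Read in a fluorimeter at excitation 340 nm and emission 615 and 665 nm.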

In the next assay the test system is 3T3-L1. Nature of the assay: Induction of insulin receptor in mouse 3T3L1 cells assessed as insulin sensitizing activity. The assay is classed as functional, cell-based. To be noted: Mus musculus, 3T3-L1. An outline of the steps: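 3T3-L1 preadipocytes grown about 1 week to 2 days post-confluence, then exposed 2 days to compound plus 0.5 µM IGF-1 in DMEM/10% FBS/2 mM glutamine/pen-strep, then 4 days in plain medium. Cells bound 0.1 nM [125I]insulin ± 100 nM unlabeled insulin for 1 h at room temperature, were washed and lysed in 1 N NaOH, then gamma-counted. EC50 taken where a plateau was reached; percent maximal stimulation recorded.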

For assay [4], the system named is Mus musculus. Nature of the assay: Reduction in blood glucose level in db/db mouse at 3 mg/kg, po. In kind it is functional, organism-based. More on the design: dose 3 mg/kg.
Assay [5] has as its system Mus musculus. Nature of the assay: Increase in serum HDL level in hApoA1 mouse model at 30 mg/kg, po. In kind it is functional.
In assay [6] the test system is Mus musculus. Nature of the assay: Decrease in serum triglyceride level in hApoA1 mouse model at 30 mg/kg, po. In kind it is functional. More on the design: scale not given: the % may be the effect or the level left.

pEC50: −log10 of the molar value. Calls of active or inactive are those of the source. The rule behind the calls is not given here.

Consider `Cc1cc(SCc2sc(-c3ccc(C(F)(F)F)cc3)nc2C)ccc1OCC(=O)O` [GW501516], for which the Activity in the assay on Mus musculus [1] is recorded as 30%; in the assay with Mus musculus [2] it was 33%.

Take `Cc1oc(-c2ccc(-c3ccccc3)cc2)nc1CCOc1ccc2c(c1)CC[C@H]2CC(=O)O`: the results for the pEC50 (in assay [3]; with 3T3-L1) were 5.57 and 7.35, respectively. Further, the outcome with Mus musculus [4] was Active. In addition, the Activity amounted to 29% in the assay with Mus musculus [5] and 38% with Mus musculus [6].
